Test results reported in paper PMC5402717 (Pain, 2017).
Entries after “also recorded” stand apart in the source; their conditions may differ.

What was measured:
PKG-1α [1] = experiment: PKG-1α activity in sciatic nerve segment after capsaicin injection; assay type: in vivo, rat; details: capsaicin 0.1 μM under the perineurium of the sciatic nerve, 30 minutes
Summary of the method: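 Capsaicin (0.1 μM) injected under the sciatic nerve perineurium, with an equal vehicle volume into the contralateral nerve. After 30 min, the 1 cm segment containing the injection site was harvested and homogenized. Equal-protein samples were assayed for PKG-1α activity; N = 4.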

purified bovine PKG-1α = biological target: T1, purified bovine PKG-1α (Bos taurus, UniProt P00516); experiment: In vitro protein kinase G assay; assay type: biochemical; details: for IC50: IC50 for PKG-1α
T1 sequence (P00516 1-671): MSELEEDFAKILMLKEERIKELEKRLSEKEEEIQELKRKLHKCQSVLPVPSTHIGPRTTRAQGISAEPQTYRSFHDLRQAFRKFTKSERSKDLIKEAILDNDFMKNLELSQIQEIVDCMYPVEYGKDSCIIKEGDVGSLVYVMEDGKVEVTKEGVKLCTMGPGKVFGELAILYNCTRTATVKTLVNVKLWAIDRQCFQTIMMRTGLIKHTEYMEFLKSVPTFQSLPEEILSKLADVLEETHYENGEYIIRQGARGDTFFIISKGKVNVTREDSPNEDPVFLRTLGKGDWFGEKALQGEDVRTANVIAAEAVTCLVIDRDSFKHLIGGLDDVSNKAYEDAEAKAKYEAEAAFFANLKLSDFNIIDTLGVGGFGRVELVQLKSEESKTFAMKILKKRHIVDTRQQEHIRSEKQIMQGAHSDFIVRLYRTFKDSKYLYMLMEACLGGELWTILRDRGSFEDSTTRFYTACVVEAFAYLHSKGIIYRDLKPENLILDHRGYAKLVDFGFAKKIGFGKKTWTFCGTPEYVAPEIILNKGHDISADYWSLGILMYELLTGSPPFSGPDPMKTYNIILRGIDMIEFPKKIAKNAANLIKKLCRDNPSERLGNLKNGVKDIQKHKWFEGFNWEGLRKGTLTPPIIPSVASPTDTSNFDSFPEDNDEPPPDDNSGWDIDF
Summary of the method: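 Reaction started with 10 μM [32P]-ATP, run 20 min at 37°C, stopped with 50 mM EDTA. Peptide captured on phosphocellulose filters, counted by β-scintillation. IC50s are single determinations in duplicate.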

[2] = biological target: recombinant catalytic domain of human PKA (Homo sapiens, UniProt P17612); experiment: In vitro cAMP-dependent kinase; assay type: biochemical
Summary of the method: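 Recombinant human PKA catalytic domain with kemptide substrate; activity measured as 32P incorporation from [γ-32P]ATP in Tris buffer. Labeled peptide captured on cellulose phosphate filters and counted by β-scintillation. IC50s are single determinations run in duplicate.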

[3] = biological target: cardiac hERG potassium channel (Homo sapiens, UniProt Q12809); experiment: hERG tail current recording; assay type: cell-based
Summary of the method: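 hERG tail currents evoked by a voltage protocol applied every 10 s. Test compound applied cumulatively at 0.1, 0.3, 1.0, 3, 10 and 30 μM, 5 min per concentration, with 1 μM cisapride as positive control. Mean percent inhibition from 13 cells gave a 6-point curve, from which IC50 was calculated.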

[4] = Stability of N46 in plasma in vitro; assay type: in vitro ADME; details: rat plasma, 37°C
[5] = Tissue distribution of N46 in vivo; details: rat, tail vein injection
Summary of the method: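 Test compound injected into the rat tail vein. Tissues homogenized in 0.1N sodium carbonate (2 mL) plus methanol (6 mL), centrifuged, and supernatant analyzed by LC/MS. C18 column, acetonitrile-water gradient 0-100% over 20 min, detection at 220 nm. Results corrected for % recovery using spiked standard curves.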

Sprague-Dawley rats [6] = experiment: CFA-induced thermal hyperalgesia; assay type: in vivo, rat
Summary of the method: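 Male Sprague-Dawley rats (250-300 g) given 100 μL CFA intraplantar; one day later, test compound was given intrathecally at L4/L5 (15 μL, 1% DMSO/saline, saline flush) or into the tail vein (1 mL, quarter normal saline), vs vehicle. Hargreaves radiant heat test: glass at 30°C, 30 min acclimation, baseline latency ~10 s, 20 s cutoff. Both paws tested the following day, double-blind.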

Sprague-Dawley rats [7] = experiment: MIA-induced osteoarthritic knee joint pain; assay type: in vivo, rat; details: 5 nmol intra-articular 14 days after MIA
Summary of the method: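 Baseline hind-limb weight bearing taken on day 0. Rats then received 3 mg MIA in 50 μL saline into the right knee and saline into the left. At 14 days, 5 nmol test compound or quarter-saline vehicle (50 μL) was given intra-articularly. Incapacitance tester: paw force averaged over 5 s, 3 trials per point, expressed as percent difference between limbs.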

Sprague-Dawley rats [8] = experiment: Capsaicin-induced mechanical hypersensitivity; assay type: in vivo, rat; details: 10 nmol N46 into hind paw, no capsaicin
Summary of the method: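 Male Sprague-Dawley rats given 10 nmol test compound intraplantar, without capsaicin. von Frey hairs (0.4-15 g) applied for ~6 s each, up-down sequence starting at 2 g. 50% paw withdrawal threshold calculated by the Chaplan method at set times after injection; n = 15 per group; double-blind.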

[9] = Heart rate and blood pressure monitoring after N46 injection; assay type: in vivo, rat; details: injected 1uM N46, monitored 30 minutes; data not shown
Summary of the method: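 Heart rate and systolic and diastolic blood pressure recorded for a 30 min baseline, then 1uM test compound injected and monitoring continued for 30 min.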

[10] = General observation for abnormalities or deficits; assay type: in vivo, rat; details: N46-injected rats
panel of 274 kinases = experiment: Kinase panel screening, overall selectivity; assay type: biochemical
PKG-1α [11] = details: cited from earlier work

Sequence of cardiac hERG potassium channel (Q12809 whole entry): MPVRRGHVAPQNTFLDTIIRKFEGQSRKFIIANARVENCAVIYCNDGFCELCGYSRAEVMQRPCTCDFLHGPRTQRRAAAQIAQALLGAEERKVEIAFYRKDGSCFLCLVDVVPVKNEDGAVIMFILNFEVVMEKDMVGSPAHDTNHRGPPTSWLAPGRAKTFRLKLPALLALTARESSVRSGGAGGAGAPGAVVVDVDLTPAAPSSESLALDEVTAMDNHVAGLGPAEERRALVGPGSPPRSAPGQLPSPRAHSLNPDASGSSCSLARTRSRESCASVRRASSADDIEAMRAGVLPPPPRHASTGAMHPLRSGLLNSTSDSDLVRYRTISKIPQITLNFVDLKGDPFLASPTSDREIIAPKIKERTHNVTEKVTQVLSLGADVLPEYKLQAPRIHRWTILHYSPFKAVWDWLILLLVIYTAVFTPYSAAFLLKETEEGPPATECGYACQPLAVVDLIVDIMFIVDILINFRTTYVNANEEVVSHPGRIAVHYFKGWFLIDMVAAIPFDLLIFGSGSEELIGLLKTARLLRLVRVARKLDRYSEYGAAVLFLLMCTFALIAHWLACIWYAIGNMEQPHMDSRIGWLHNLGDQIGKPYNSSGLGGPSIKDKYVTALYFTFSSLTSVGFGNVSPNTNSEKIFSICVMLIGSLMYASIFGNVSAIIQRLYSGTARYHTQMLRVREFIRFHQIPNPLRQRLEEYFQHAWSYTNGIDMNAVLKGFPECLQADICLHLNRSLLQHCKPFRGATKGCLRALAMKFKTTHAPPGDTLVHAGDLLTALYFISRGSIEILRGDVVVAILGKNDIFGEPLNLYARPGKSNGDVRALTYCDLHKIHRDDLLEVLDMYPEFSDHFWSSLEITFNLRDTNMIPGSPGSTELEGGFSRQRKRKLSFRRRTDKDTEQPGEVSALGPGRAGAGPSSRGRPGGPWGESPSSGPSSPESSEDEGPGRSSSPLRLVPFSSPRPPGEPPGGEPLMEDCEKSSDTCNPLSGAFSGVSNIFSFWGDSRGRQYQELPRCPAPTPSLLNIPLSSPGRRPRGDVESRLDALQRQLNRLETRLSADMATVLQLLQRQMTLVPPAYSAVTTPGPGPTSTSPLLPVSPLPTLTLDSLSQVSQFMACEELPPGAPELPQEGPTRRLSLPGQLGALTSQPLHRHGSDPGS

COc1cc(CNC(=O)CCCC/C=C/C(C)C)ccc1O [capsaicin]
PKG-1α in the nerve segment that was active (PKG-1α [1]): 40 ± 15%

CCCOc1ccc(OC)c(F)c1C(=O)c1ccc(C(=O)N[C@@H]2CNC[C@H]2NC(=O)c2ccc3[nH]ncc3c2)cc1 [N46, N-((3R,4R)-4-(4-(2-fluoro-3-methoxy-6-propoxybenzoyl)benzamido)pyrrolidin-3-yl)-1H-indazole-5-carboxamide]
fold difference of IC50, PKA versus PKG-1α (purified bovine PKG-1α): 714 fold
IC50 (purified bovine PKG-1α): 7.5 nM
IC50 (purified bovine PKG-1α; 10 μM ATP, 37°C, 20 minutes): 7 nM
type of inhibition of PKG-1α (kinetic studies) (purified bovine PKG-1α; data not shown): noncompetitive inhibitor
IC50 [2]: 5000 nM
IC50 [3]: 4470 nM
stability in plasma (time stable) [4]: at least 7 hours
presence in the CNS [5]: not detected in the CNS
thermal hyperalgesia (PWL), CFA-injected paw (Sprague-Dawley rats [6]; 0.25 nmol intrathecal 1 day after CFA, measured post-CFA day 2, vs vehicle): marked reduction
thermal hyperalgesia (PWL), CFA-injected paw (Sprague-Dawley rats [6]; 1 nmol into the tail vein 1 day after CFA, 24 hours later, vs vehicle): significantly increased the PWL; also recorded: significantly reduced the heat hyperalgesia
duration of relief after a single injection (Sprague-Dawley rats [6]; CFA model): at least 24 hours
thermal threshold, contralateral noninflamed paw (Sprague-Dawley rats [6]; N46 intrathecal): no significant changes
duration of relief after a single injection (Sprague-Dawley rats [7]): 7 days
weight bearing distribution (Sprague-Dawley rats [7]; days 15 and 21, vs vehicle): significant improvement in weight bearing distribution; also recorded: significantly reversed the MIA-induced shift in weight bearing
mechanical threshold, N46 alone (Sprague-Dawley rats [8]): had no effect
heart rate and systolic and diastolic blood pressure [9]: no significant effect
sedation [10]: no evidence of sedation
number of kinases inhibited more than 50% (panel of 274 kinases; 750 nM N46): 12
off-target hit rate (kinases inhibited by more than 50%) (panel of 274 kinases; 12 out of 274, dose of N46 where PKG-1 was inhibited 100%): 4.4%

Nc1nc2c(nc(Sc3ccc(Cl)cc3)n2[C@@H]2O[C@@H]3CO[P@@](=O)(S)O[C@H]3[C@H]2O)c(=O)[nH]1 [RPG, Rp-8-pCPT-cGMPS, reference compound]
thermal hyperalgesia (PWL), CFA-injected paw (Sprague-Dawley rats [6]; 250 nmol intrathecal 1 day after CFA, PWL measured the following day, vs vehicle): alleviated significantly; also recorded: significant improvement in mean PWL
thermal threshold, contralateral noninflamed paw (Sprague-Dawley rats [6]; RPG intrathecal): no significant changes
Ki (PKG-1α [11]): 500 nM

COC(=O)[C@@]1(OC)C[C@H]2O[C@]1(C)n1c3ccccc3c3c4c(c5c6ccccc6n2c5c31)C(=O)N(C)C4 [KT5823]
Ki (PKG-1α [11]): 234 nM
